From ChEMBL document CHEMBL1152649, “Synthesis, cytotoxicity and human telomerase inhibition activities of a series of 1,2-heteroannelated anthraquinones and anthra[1,2-d]imidazole-6,11-dione homologues” (2009)

Experiments:
SW-620 = test: Antiproliferative activity against human SW620 cells assessed as cell growth at 10 uM; type: functional; conditions: read-out: Activity
Outline: (§1)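 NCI 60 cell line panel, single dose (10^-5 M), run per the Developmental Therapeutics Program protocol (one dose mean graph). Each result is the growth percentage of treated cells relative to untreated control cells.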

MCF7 = test: Antiproliferative activity against human MCF7 cells assessed as cell growth at 10 uM; type: functional; conditions: read-out: Activity
Outline: (§2)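 NCI 60 cell line panel, single-dose screen (10^-5 M) run by the developmental therapeutics program protocol. Results are given as growth percent of treated cells relative to untreated control cells for each line.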

MDA-MB-435 = test: Antiproliferative activity against human MDA-MB-435 cells assessed as cell growth at 10 uM; type: functional; conditions: read-out: Activity; outline: as §2
SK-OV-3 = test: Antiproliferative activity against human SKOV3 cells assessed as cell growth at 10 uM; type: functional; conditions: read-out: Activity; outline: as §2
K562 = test: Antiproliferative activity against human K562 cells assessed as cell growth at 10 uM; type: functional; conditions: read-out: Activity; outline: as §2
[1] = Antiproliferative activity against human RPMI8266 cells assessed as cell growth at 10 uM; type: functional; conditions: read-out: Activity; outline: as §2
SR = test: Antiproliferative activity against human SR cells assessed as cell growth at 10 uM; type: functional; conditions: read-out: Activity; outline: as §1
786-0 = test: Antiproliferative activity against human 786-0 cells assessed as cell growth at 10 uM; type: functional; conditions: read-out: Activity; outline: as §2
ACHN = test: Antiproliferative activity against human ACHN cells assessed as cell growth at 10 uM; type: functional; conditions: read-out: Activity; outline: as §2
CAKI-1 = test: Antiproliferative activity against human Caki1 cells assessed as cell growth at 10 uM; type: functional; conditions: read-out: Activity; outline: as §2
SK-MEL-5 = test: Antiproliferative activity against human SK-MEL-5 cells assessed as cell growth at 10 uM; type: functional; conditions: read-out: Activity; outline: as §2
HOP-92 = test: Antiproliferative activity against human HOP92 cells assessed as cell growth at 10 uM; type: functional; conditions: read-out: Activity; outline: as §2
NCI-H23 = test: Antiproliferative activity against human NCI-H23 cells assessed as cell growth at 10 uM; type: functional; conditions: read-out: Activity; outline: as §2
NCI-H322M = test: Antiproliferative activity against human NCI-H322M cells assessed as cell growth at 10 uM; type: functional; conditions: read-out: Activity; outline: as §2
NCI-H460 = test: Antiproliferative activity against human NCI-H460 cells assessed as cell growth at 10 uM; type: functional; conditions: read-out: Activity; outline: as §2
KM12 = test: Antiproliferative activity against human KM12 cells assessed as cell growth at 10 uM; type: functional; conditions: read-out: Activity; outline: as §2
[2] = target: Telomerase reverse transcriptase (Homo sapiens) (UniProt O14746); test: Inhibition of TERT in human H1299 cells assessed as residual transcriptional activity at 100 uM after 24 hrs by SEAP reporter gene assay; values are per cent of control
Chain of Telomerase reverse transcriptase (Homo sapiens) (O14746 whole entry): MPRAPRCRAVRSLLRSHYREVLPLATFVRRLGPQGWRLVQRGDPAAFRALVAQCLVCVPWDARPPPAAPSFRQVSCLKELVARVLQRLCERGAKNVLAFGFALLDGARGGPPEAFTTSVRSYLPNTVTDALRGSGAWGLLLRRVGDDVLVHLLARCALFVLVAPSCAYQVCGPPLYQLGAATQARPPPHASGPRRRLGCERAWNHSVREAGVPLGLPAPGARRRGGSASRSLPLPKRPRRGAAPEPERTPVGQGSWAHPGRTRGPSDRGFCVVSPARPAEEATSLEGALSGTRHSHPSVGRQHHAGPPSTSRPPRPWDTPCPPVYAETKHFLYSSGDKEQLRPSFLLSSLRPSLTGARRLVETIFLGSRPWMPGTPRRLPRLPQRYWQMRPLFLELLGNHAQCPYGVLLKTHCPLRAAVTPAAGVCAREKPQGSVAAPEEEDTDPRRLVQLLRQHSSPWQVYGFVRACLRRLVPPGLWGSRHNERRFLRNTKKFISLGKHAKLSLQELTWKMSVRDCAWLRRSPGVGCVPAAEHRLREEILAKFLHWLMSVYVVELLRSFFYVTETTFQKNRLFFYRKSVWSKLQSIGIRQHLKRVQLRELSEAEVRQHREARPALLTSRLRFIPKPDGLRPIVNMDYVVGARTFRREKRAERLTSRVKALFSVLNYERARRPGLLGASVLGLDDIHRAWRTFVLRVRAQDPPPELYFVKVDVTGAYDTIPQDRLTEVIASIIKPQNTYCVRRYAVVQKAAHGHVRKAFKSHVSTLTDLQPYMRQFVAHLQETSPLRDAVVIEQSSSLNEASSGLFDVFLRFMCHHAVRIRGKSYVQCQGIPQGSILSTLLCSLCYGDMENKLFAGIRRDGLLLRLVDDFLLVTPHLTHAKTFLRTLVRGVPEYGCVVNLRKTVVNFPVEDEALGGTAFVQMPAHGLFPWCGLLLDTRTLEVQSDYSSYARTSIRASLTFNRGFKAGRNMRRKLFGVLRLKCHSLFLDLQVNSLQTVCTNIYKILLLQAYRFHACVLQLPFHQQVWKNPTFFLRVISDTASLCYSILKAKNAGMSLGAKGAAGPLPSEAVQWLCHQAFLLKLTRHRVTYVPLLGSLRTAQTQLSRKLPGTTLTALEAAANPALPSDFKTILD

Q: Which growth at 10 µM (SW-620) does the source give for `N#Cc1ccc(-c2nc3ccc4c(c3[nH]2)C(=O)c2ccccc2C4=O)cc1` here?
A: 89.4%

Q: What about the growth at 10 µM (MCF7) of the same molecule?
A: 62.7%

Q: And the growth at 10 µM (MDA-MB-435)?
A: 113%

Q: And the growth at 10 µM (SK-OV-3)?
A: 104%

Q: What about the growth at 10 µM (K562) of the same molecule?
A: 54.9%

Q: What about the growth at 10 µM [1] of the same molecule?
A: 114%

Q: And the growth at 10 µM (SR)?
A: 84.1%

Q: What about the growth at 10 µM (786-0) of the same molecule?
A: 124%

Q: What about the growth at 10 µM (ACHN) of the same molecule?
A: 111%

Q: And the growth at 10 µM (CAKI-1)?
A: 110%

Q: What about the growth at 10 µM (SK-MEL-5) of the same molecule?
A: 103%

Q: And the growth at 10 µM (HOP-92)?
A: 56.2%

Q: What about the growth at 10 µM (NCI-H23) of the same molecule?
A: 90.9%

Q: And the growth at 10 µM (NCI-H322M)?
A: 127%

Q: What about the growth at 10 µM (NCI-H460) of the same molecule?
A: 105%

Q: And the growth at 10 µM (KM12)?
A: 98.6%

Q: What about the residual activity [2] of the same molecule?
A: 30%
